Measured values taken from ChEMBL document CHEMBL1149538, “A high-throughput assay for O-GlcNAc transferase detects primary sequence preferences in peptide substrates” (Bioorg Med Chem Lett, 2007).
Where a SMILES comes first, the peptide text is derived from it.

Molecular target: T1, UDP-N-acetylglucosamine--peptide N-acetylglucosaminyltransferase 110 kDa subunit (Homo sapiens) (UniProt O15294)
T1 sequence (whole entry): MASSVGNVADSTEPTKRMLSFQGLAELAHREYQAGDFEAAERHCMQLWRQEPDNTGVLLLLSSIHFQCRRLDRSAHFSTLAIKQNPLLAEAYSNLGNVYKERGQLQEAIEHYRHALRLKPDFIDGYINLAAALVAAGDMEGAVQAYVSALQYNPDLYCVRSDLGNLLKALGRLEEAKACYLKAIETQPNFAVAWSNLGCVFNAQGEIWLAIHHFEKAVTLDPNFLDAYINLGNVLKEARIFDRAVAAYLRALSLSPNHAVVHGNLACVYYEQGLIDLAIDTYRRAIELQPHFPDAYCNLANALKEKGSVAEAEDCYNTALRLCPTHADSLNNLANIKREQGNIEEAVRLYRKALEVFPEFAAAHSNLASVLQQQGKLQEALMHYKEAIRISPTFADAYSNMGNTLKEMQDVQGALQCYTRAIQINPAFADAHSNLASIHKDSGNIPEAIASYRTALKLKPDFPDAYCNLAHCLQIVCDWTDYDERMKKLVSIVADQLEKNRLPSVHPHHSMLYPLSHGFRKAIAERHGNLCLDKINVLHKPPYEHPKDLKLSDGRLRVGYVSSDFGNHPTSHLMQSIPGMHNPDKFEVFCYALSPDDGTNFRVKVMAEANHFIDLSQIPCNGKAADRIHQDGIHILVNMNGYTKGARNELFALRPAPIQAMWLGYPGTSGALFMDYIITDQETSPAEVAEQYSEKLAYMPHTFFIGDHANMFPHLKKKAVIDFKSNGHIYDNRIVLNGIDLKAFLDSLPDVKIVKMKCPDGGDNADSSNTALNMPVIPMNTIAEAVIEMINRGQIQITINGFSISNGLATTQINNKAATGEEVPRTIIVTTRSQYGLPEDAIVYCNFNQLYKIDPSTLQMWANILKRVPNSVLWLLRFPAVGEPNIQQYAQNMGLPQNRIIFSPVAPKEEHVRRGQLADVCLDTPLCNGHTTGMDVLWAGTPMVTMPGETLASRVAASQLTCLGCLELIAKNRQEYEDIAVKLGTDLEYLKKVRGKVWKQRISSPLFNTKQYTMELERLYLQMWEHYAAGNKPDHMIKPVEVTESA
Assay: Binding affinity to human OGT expressed in Escherichia coli […] cells assessed as alpha-FLAG-HRP activity relative to alpha-A-crystallin peptide by azido-ELISA
Conditions: BL21-DE3
How it was run: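 Biotinylated peptides are reacted at saturating levels with Ni-column-purified human OGT from E. coli BL21(DE3), plus UDP-GlcNAz 62.5 μM, MgCl2 12.5 μM and β-mercaptoethanol 1 mM, for 4 h at 37 °C. Reactions are stopped with pH 4.5 sodium acetate and captured on NeutrAvidin. Product is tagged with phosphine-FLAG, detected by anti-FLAG-HRP/TMB at A450, normalized to the parent peptide after Ala-peptide background subtraction. Data are from 3 experiments, each in triplicate.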

SMILES	Activity
CC(C)[C@H](NC(=O)[C@@H]1CCCN1C(=O)[C@H](C)NC(=O)[C@H](C)N)C(=O)N[C@@H](CO)C(=O)N[C@@H](CCCNC(=N)N)C(=O)N[C@@H](CCC(=O)O)C(=O)N[C@@H](CCC(=O)O)C(=O)N[C@@H](CCCCN)C(=O)O (H-AAPVSREEK-OH)	0.4
CC(C)[C@H](NC(=O)[C@@H]1CCCN1C(=O)[C@H](CCC(=O)O)NC(=O)[C@H](C)N)C(=O)N[C@@H](CO)C(=O)N[C@@H](CCCNC(=N)N)C(=O)N[C@@H](CCC(=O)O)C(=O)N[C@@H](CCC(=O)O)C(=O)N[C@@H](CCCCN)C(=O)O (H-AEPVSREEK-OH)	0.5
CC[C@H](C)[C@H](NC(=O)[C@H](C)N)C(=O)N[C@@H](C)C(=O)N[C@H](C(=O)N[C@@H](CO)C(=O)N[C@@H](CCCNC(=N)N)C(=O)N[C@@H](CCC(=O)O)C(=O)N[C@@H](CCC(=O)O)C(=O)N[C@@H](CCCCN)C(=O)O)C(C)C (H-AIAVSREEK-OH)	0.1
CC[C@H](C)[C@H](NC(=O)[C@H](C)N)C(=O)N[C@@H](CCC(=O)O)C(=O)N[C@H](C(=O)N[C@@H](CO)C(=O)N[C@@H](CCCNC(=N)N)C(=O)N[C@@H](CCC(=O)O)C(=O)N[C@@H](CCC(=O)O)C(=O)N[C@@H](CCCCN)C(=O)O)C(C)C (H-AIEVSREEK-OH)	0
CC[C@H](C)[C@H](NC(=O)[C@H](C)N)C(=O)N1CCC[C@H]1C(=O)N[C@@H](CCC(=O)O)C(=O)N[C@@H](CO)C(=O)N[C@@H](CCCNC(=N)N)C(=O)N[C@@H](CCC(=O)O)C(=O)N[C@@H](CCC(=O)O)C(=O)N[C@@H](CCCCN)C(=O)O (H-AIPESREEK-OH)	0.2
CC[C@H](C)[C@H](NC(=O)[C@H](C)N)C(=O)N1CCC[C@H]1C(=O)N1CCC[C@H]1C(=O)N[C@@H](CO)C(=O)N[C@@H](CCCNC(=N)N)C(=O)N[C@@H](CCC(=O)O)C(=O)N[C@@H](CCC(=O)O)C(=O)N[C@@H](CCCCN)C(=O)O (H-AIPPSREEK-OH)	0.1
CC[C@H](C)[C@H](NC(=O)[C@H](C)N)C(=O)N1CCC[C@H]1C(=O)N[C@@H](CCCNC(=N)N)C(=O)N[C@@H](CO)C(=O)N[C@@H](CCCNC(=N)N)C(=O)N[C@@H](CCC(=O)O)C(=O)N[C@@H](CCC(=O)O)C(=O)N[C@@H](CCCCN)C(=O)O (H-AIPRSREEK-OH)	0

Continued, values first:

Activity	SMILES
0.1	CC[C@H](C)[C@H](NC(=O)[C@H](C)N)C(=O)N1CCC[C@H]1C(=O)N[C@@H](C)C(=O)N[C@@H](CO)C(=O)N[C@@H](CCCNC(=N)N)C(=O)N[C@@H](CCC(=O)O)C(=O)N[C@@H](CCC(=O)O)C(=O)N[C@@H](CCCCN)C(=O)O (H-AIPASREEK-OH)
0.3	CC[C@H](C)[C@H](NC(=O)[C@@H]1CCCN1C(=O)[C@@H](NC(=O)[C@H](C)N)[C@@H](C)CC)C(=O)N[C@@H](CO)C(=O)N[C@@H](CCCNC(=N)N)C(=O)N[C@@H](CCC(=O)O)C(=O)N[C@@H](CCC(=O)O)C(=O)N[C@@H](CCCCN)C(=O)O (H-AIPISREEK-OH)
0	CC[C@H](C)[C@H](NC(=O)[C@H](C)N)C(=O)N1CCC[C@H]1C(=O)N[C@H](C(=O)N[C@@H](CO)C(=O)N[C@@H](C)C(=O)N[C@@H](CCC(=O)O)C(=O)N[C@@H](CCC(=O)O)C(=O)N[C@@H](CCCCN)C(=O)O)C(C)C (H-AIPVSAEEK-OH)
0	CC[C@H](C)[C@H](NC(=O)[C@H](C)N)C(=O)N1CCC[C@H]1C(=O)N[C@H](C(=O)N[C@@H](CO)C(=O)N[C@@H](CCC(=O)O)C(=O)N[C@@H](CCC(=O)O)C(=O)N[C@@H](CCC(=O)O)C(=O)N[C@@H](CCCCN)C(=O)O)C(C)C (H-AIPVSEEEK-OH)
0.1	CC[C@H](C)[C@H](NC(=O)[C@H](CO)NC(=O)[C@@H](NC(=O)[C@@H]1CCCN1C(=O)[C@@H](NC(=O)[C@H](C)N)[C@@H](C)CC)C(C)C)C(=O)N[C@@H](CCC(=O)O)C(=O)N[C@@H](CCC(=O)O)C(=O)N[C@@H](CCCCN)C(=O)O (H-AIPVSIEEK-OH)
0	CC[C@H](C)[C@H](NC(=O)[C@H](C)N)C(=O)N1CCC[C@H]1C(=O)N[C@H](C(=O)N[C@@H](CO)C(=O)N1CCC[C@H]1C(=O)N[C@@H](CCC(=O)O)C(=O)N[C@@H](CCC(=O)O)C(=O)N[C@@H](CCCCN)C(=O)O)C(C)C (H-AIPVSPEEK-OH)
